In ChEMBL document CHEMBL1149040, “Two new macrolide sesquiterpene pyridine alkaloids from Maytenus emarginata: emarginatine G and the cytotoxic emarginatine F” (1994):
≈ marks a conversion by molar mass, not a printed value.

How the values were obtained:
Assay type in all cases: functional
Conditions in all cases: read-out: ED50 (the source's name)
KB = test: Cytotoxicity against human KB cells
Procedure, shortened: (§1)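 In vitro cytotoxicity against a tumor-cell panel. Panel: KB (nasopharyngeal carcinoma), A-549 (human lung carcinoma), HCT-8 (human colon adenocarcinoma), RPMI-7951 (human melanoma), TE-671 (human medulloblastoma) and P-388 (murine leukemia). The procedure follows published protocols.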

A549 = test: Cytotoxicity against human A549 cells; procedure, shortened: as §1
HCT-8 = test: Cytotoxicity against human HCT8 cells; procedure, shortened: as §1
P388 = test: Cytotoxicity against mouse P388 cells; procedure, shortened: as §1
TE-671 = test: Cytotoxicity against human TE671 cells; procedure, shortened: as §1
RPMI-7951 = test: Cytotoxicity against human RPMI7951 cells; procedure, shortened: as §1

| Compound | EC50 (KB) | EC50 (A549) | EC50 (HCT-8) | EC50 (P388) | EC50 (TE-671) | EC50 (RPMI-7951) |
| --- | --- | --- | --- | --- | --- | --- |
| CC(=O)OC[C@]12[C@H](OC(C)=O)[C@@H](O)[C@@H]3[C@@H](OC(C)=O)[C@@]14O[C@@]3(C)COC(=O)c1cccnc1[C@H](C)[C@H](C)C(=O)O[C@@H]([C@H](OC(=O)c1ccc(=O)n(C)c1)[C@@H]2OC(=O)c1ccccc1)[C@@]4(C)O [EMARGINATINE F] | 0.51 µg/mL (≈ 0.555 µM) | 5.5 µg/mL (≈ 5.99 µM) | 1.29 µg/mL (≈ 1.4 µM) | 0.69 µg/mL (≈ 0.751 µM) | 0.21 µg/mL (≈ 0.229 µM) | < 0.1 µg/mL |
| C/C=C(\C)C(=O)O[C@H]1[C@@H](OC(=O)c2ccc(=O)n(C)c2)[C@@H]2OC(=O)[C@@H](C)[C@@H](C)c3ncccc3C(=O)OC[C@]3(C)O[C@@]4([C@H](OC(C)=O)[C@H]3[C@@H](OC(C)=O)[C@@H](OC(C)=O)[C@]14COC(C)=O)[C@]2(C)O [EMARGINATINE G] | > 10 µg/mL | > 10 µg/mL | > 10 µg/mL | > 10 µg/mL | > 10 µg/mL | > 10 µg/mL |
